assay: Toxicity liver stage against HepG2, at 10uM; type: cell-based; parameters: test concentration 10 uM, cell line HepG2-A16-CD81EGFP; conditions: human, HepG2-A16-CD81EGFP cells; read-out: INHIBITION
Method in brief: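 Uninfected HepG2-A16-CD81EGFP cells, 3 × 10^3 per well, 1536-well, plated on prespotted compound at 10 μM final, parasite-free screening media added to match infected plates; puromycin 10 μM positive, DMSO 0.5% negative; run in parallel with 48 h PbLuc assay at 37 °C, 5% CO2; viability by CellTiter-Glo luminescence, normalized to controls.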

Compound | cytotoxicity at 10 µM [%]
Nc1ncncc1-c1noc([C@@H]2CCCN2Cc2cccnc2)n1 | -7.29
CS(=O)(=O)NC[C@H]1OC[C@@H]2CCN(C(=O)c3cccnc3)C[C@@H]21 | 5.31
COCC(=O)N1C[C@H]2CC[C@@]3(N=C(c4ccccc4)NC3=O)[C@H]2C1 | 3.83
CCOCC1CN(C(=O)c2cccs2)Cc2nn(C)cc21 (stereo not drawn) | -1.63
Cn1cc(N2CCC3(CCN(C(=O)c4cccn4C)C3)C2=O)cn1 (stereo not drawn) | 2.93
CCCNC(=O)c1sccc1N(C)S(=O)(=O)c1ccc(Cl)cc1 | 9.22
O=S(=O)(C1CC1)N1CCO[C@H]2[C@H](OCC3CCCC3)CC[C@@H]21 | -5.58
COCCO[C@H]1CCN(C(=O)c2ccno2)[C@H]1Cc1cnn(C)c1 | -5.45
Cc1nn(CC(F)F)c2c1c(C(F)F)cc(=O)n2CC(=O)O | 2.84
O=C1CCOC[C@]2(CN(Cc3ccccc3)C[C@H]2c2ccccc2F)N1 | -1.02
CC(=O)N1CCCC1c1nc(CN(C)C(=O)C(C)C)cc(N(C)C)n1 (stereo not drawn) | -2.62
CS(=O)(=O)N[C@@H]1CN(Cc2ccc3ncccc3c2)C[C@H]1O | -4.34
Cn1nccc1CN1CCOC(c2ccc(-c3cncnc3)cn2)C1 (stereo not drawn) | 3.27
CN(C)c1ncc(CN2CCOC(C(=O)Nc3ccccc3)C2)cn1 (stereo not drawn) | -3.14
COC(=O)c1ccc(-c2cc(C(F)(F)F)cc(N(C)C)n2)cc1 | -0.409
CC(O)c1cn(Cc2ccc(F)cc2)nn1 (stereo not drawn) | 4.78
Cn1cc(C2CCCN2C(=O)c2cnc(-c3ccco3)s2)cn1 (stereo not drawn) | 3.88
CC1c2ccc(F)cc2CCN1C(=O)c1[nH]c(=O)[nH]c(=O)c1N (stereo not drawn) | -5.22
CNC(=O)c1cccc(Nc2cnn(C)c2)c1 | 6.77
CN(C)c1cccc(C2CCCN2c2nc3c(cnn3C)c(=O)[nH]2)c1 (stereo not drawn) | 0.91
Cc1[nH]n(-c2ccccc2)c2nnc(N)c1-2 | 12.4
CCN(Cc1cnn(C)c1)S(=O)(=O)c1ccc(NC(=O)C(C)(C)C)cc1 | 0.165

Compound | cytotoxicity at 10 µM [%]
CCNC(=O)Cc1ccc(NC(=O)NC(CC)CC)cc1 | -6.93
Cc1csc(CNC(=O)NCC(O)c2ccc(F)cc2F)n1 (stereo not drawn) | -10.8
CC(=O)NCC1CN(c2ccc3c(Cl)ccnc3c2F)CCO1 (stereo not drawn) | 5.29
CC(=O)N1CCC[C@H]1C(=O)N(C)CCCOc1ccccc1 | -1.18
Cn1cc(Br)cc(NC(=O)CC2CCC2)c1=O | -8.15
O=C(CN1CCOC(Cn2cncn2)C1)NC(C1CC1)C1CC1 (stereo not drawn) | -49.5
O=C(COCC1CC1)Nc1cc(-c2ccc(Br)s2)n[nH]1 | -155
O=C(Nc1nnn[nH]1)c1ccc(I)c(F)c1 | -2.56
CCC(NC(=O)CNC(=O)OC)c1cc(F)ccc1F (stereo not drawn) | -5.03
FC(F)(F)COc1ccc(CSCc2ccon2)cn1 | -4.52
COc1ccc(CNc2cccnc2-n2cccn2)cc1OC | 7.25
O=C(CN1CCN(CCO)CC1)NC(C1CC1)C1CC1 | -6.56
CCC[C@@H](NC(N)=O)C(=O)N1CCc2c(Cl)cccc2C1 | 5.79
N#Cc1ccc(CNCC2CCN(CCO)CC2)cc1 | -9.7
CCS(=O)(=O)N1Cc2cncn2CC(C(=O)NCC2CC2)C1 (stereo not drawn) | -97.6
Cc1ccc(N2C[C@H]3OCC[C@H]3[C@H](C(=O)NCc3ccco3)C2)nn1 | -67.4
COCC(=O)N1CCC2(CC1)CN(c1cncnc1)C(=O)CO2 | -78.6
Cc1noc([C@@H]2CCO[C@@H]3CCN(Cc4cccs4)C[C@@H]32)n1 | -74.6
CC(C)NC(=O)C1CN(C(=O)COc2ccccc2)CC12CCOCC2 (stereo not drawn) | -78.3
CCc1nc(C)c(C(=O)N2CCNCC2C(=O)NCc2ccncc2)o1 (stereo not drawn) | -3.64
Fc1ccc(N2CCCN(Cc3ccc(-c4cc[nH]n4)o3)CC2)cc1 | 0.898
CC(C)CCn1cc(C(C(=O)O)N2CCC(c3ccncc3)CC2)cn1 (stereo not drawn) | 3.34

Compound | cytotoxicity at 10 µM [%]
COC[C@]1(O)CCN(C2CCN(c3ccc(OC)cc3)CC2)CC1(C)C | -3.17
COc1ccccc1CN1C(=O)O[C@@H]2CN(c3nc(C)cc(C)n3)C[C@@H]21 | 0.819
Cc1ccc([C@@H]2CN(S(=O)(=O)N3CCC(C)CC3)C[C@H]2N(C)C)cc1 | -3.59
O=C(Nc1ccccc1CCO)c1cccc(CN2CC[C@H](O)C2)c1 | 8.77
O=C1CC[C@H]2CN(Cc3cccnc3)CC[C@H]2N1CCc1c[nH]cn1 | -1.36
CN(Cc1cc(-c2ccncc2)no1)C(=O)[C@@H]1CSCN1C | -2.62
Cc1ccc2c(C)c(C(=O)NCc3csc(N)n3)oc2c1 | -2.83
Cc1ccc(CCNc2nc(-c3ccncc3)nc3c2CCNCC3)o1 | -132
COCCCN(Cc1cnc(-c2ccccn2)nc1)C1CCN(C)CC1 | -0.988
Cc1cc2c(c(-c3cnccn3)c1)OC(CN)C2 (stereo not drawn) | -5.13
CCC(CO)N(Cc1ccccn1)C(=O)c1ccc(F)c(F)c1 (stereo not drawn) | -0.273
CC(=O)N1CCN(Cc2ccc(Cl)c(F)c2)CC(O)C1 (stereo not drawn) | -1.48
NC(=O)c1cccc(CC2CCN(C(=O)CO)C2)c1 (stereo not drawn) | -23.7
Cc1ccc(C#N)c(N2CCC(c3nccn3Cc3cscn3)CC2)n1 | -6.96
CC(=O)N1CCCCC1c1cc(C(=O)N2CCOCC2)[nH]n1 (stereo not drawn) | -3.68
Cc1cnc(CN2CCN(c3ccc4nncn4n3)C(C)C2)cn1 (stereo not drawn) | -2.21
Cc1cccc(CN(Cc2nc3c(cnn3C)c(=O)[nH]2)C2CC2)c1 | 0.914
CC(C)c1nn(C)c(N2CCOCC2)c1CNC(C)c1ccccn1 (stereo not drawn) | -6.56
O=C(NCCN1CCOCC1)c1scnc1Cl | -2.09
Cc1ccc(OCCN(C)Cc2nc3c(cnn3C)c(=O)[nH]2)cc1 | -3.44
Cc1nn(C)c(C)c1CC(=O)N1CCCC(n2ccnc2C)C1 (stereo not drawn) | -5.36
O=C(C1CCCCC1)N1CCN(Cc2nc(-c3ccco3)no2)CC1 | -1.01

Compound | cytotoxicity at 10 µM [%]
Cc1nnc(C(C)N2CCCN(Cc3ccc(C#N)cc3)CC2)o1 (stereo not drawn) | -11.1
c1ccc(Cc2nnc(CN3CCCCC3Cn3cncn3)o2)cc1 (stereo not drawn) | -20.4
NC(=O)C1CCCN(C(=O)c2cccc(OCc3cscn3)c2)C1 (stereo not drawn) | -7.98
Cc1ccccc1-c1noc(CN2CCOC(Cn3cccn3)C2)n1 (stereo not drawn) | -5.04
O=C(c1cnc2c(cnn2C2CCCC2)c1)N1CCN(CCO)CC1 | -17.2
Cc1ccnn1-c1ccc(C(=O)N2CCCC(n3ccnc3)C2)cc1 (stereo not drawn) | -18.2
O=C(Cc1n[nH]c2ccccc12)N1CCCC1Cn1cccn1 (stereo not drawn) | -14.7
Cc1cc2n(n1)CC(CNCc1ccccc1Cn1cccn1)CN2 (stereo not drawn) | -13.3
c1ccc(Cc2noc(CN3CCOC(Cn4cccn4)C3)n2)cc1 (stereo not drawn) | -6.67
Cc1cc(C)n(C2CCCN(C(=O)c3cccc4c3OCO4)C2)n1 (stereo not drawn) | -3.88
Cc1csc(C2CCCN(C(=O)c3c[nH]c(C)n3)C2)n1 (stereo not drawn) | -17
COc1cc(C(=O)N2CCCC(c3cc(C)[nH]n3)C2)ccc1C (stereo not drawn) | -17.5
CCOCC(O)CN1CCN(C(=O)C(C)(C)CC)CC1 (stereo not drawn) | -20.7
O=C(c1cc2c(F)cccc2[nH]1)N1CCC(Nc2cccnn2)CC1 | -19.3
COCCCNC(=O)N1CCCC(c2nncn2C)C1 (stereo not drawn) | -19.7
Cc1nn(C)c(C)c1C1CCCN1Cc1noc(C2CC2)n1 (stereo not drawn) | -6.95
N#Cc1ccccc1OCCN1CCC(N2CCNC2=O)CC1 | -8.58
CC(=O)N1CCCN(C(=O)c2csc(-c3ccc(C)cc3C)n2)CC1 | 20.8
CCc1nc(C)ncc1C(=O)N1CCCC(n2nc(C)nc2C)C1 (stereo not drawn) | -8.47
Cc1cc2n(n1)CC(CNCc1ccnc(-n3ccnc3C)c1)CN2 (stereo not drawn) | -4.95
CCCOc1ccc(CNC(=O)N2CCC(C(N)=O)C2)cc1 (stereo not drawn) | -5.87
CCn1cc(CN2CCCN(C(=O)c3sccc3C#N)CC2)cn1 | -6.41

Compound | cytotoxicity at 10 µM [%]
N#Cc1cccc(S(=O)(=O)NC2CCN(Cc3ccccc3)C2=O)c1 (stereo not drawn) | -7.18
CCOC1CCCN(C(=O)c2cnc3c(cnn3C3CCCC3)c2)C1 (stereo not drawn) | -3.74
Cc1ncsc1C(=O)NC1CCN(CCC(N)=O)CC1 | -10.2
O=S(=O)(CCCN1CCCC1Cn1cccn1)c1ccccc1 (stereo not drawn) | -5.18
COc1ccc(-c2cnc(N)nc2C2CCCNC2)cc1 (stereo not drawn) | -1.51
CN(C)[C@@H]1CN(Cc2cccnc2)C[C@H]1c1cn(C)c2ccccc12 | 1.44
COc1ccc(CN(Cc2ccccn2)Cc2cncn2C)cc1 | 9.65
CO[C@@H]1CC[C@H]2[C@H]1OCCN2CC1CC1 | 11.4
COCC1CN(C(=O)c2cccc(C)n2)Cc2nccn2C1 (stereo not drawn) | -103
COc1ccc(CN2C[C@@H]3COC[C@]3(COc3cccnc3)C2)cc1 | -18.4
Cc1nc(CN2CCC(O)(c3ccccc3F)CC2)c2ccccn12 | 2.45
CCS(=O)(=O)N1CCc2c(COCCN(C)C)cncc2C1 | -104
Cc1ccc(CN2C[C@@H](OCc3ccccn3)[C@H]3COC[C@H]32)o1 | -114
c1cc(-c2ccc3nc(C4CCN(CC5CC5)CC4)nn3c2)cs1 | -12.2
O=C(c1cccnc1)N1CCN2C[C@H](OCc3ccccc3)C[C@H]2C1 | -75.2
O=C(Cc1cccs1)N1C[C@@H]2CN(Cc3ccoc3)CCO[C@@H]2C1 | -70.8
CN(C)CCNCCC(c1ccccc1)C1CCOC(C)(C)C1 (stereo not drawn) | -5.67
CN(C)C(=O)CN1C(=O)[C@@H]2CC[C@H]1CN(Cc1ccccc1C#N)C2 | 1.22
O=c1c2c[nH]c(N3CCOCC3)nc-2cn1C1CCS(=O)(=O)C1 (stereo not drawn) | 3.41
O=S(=O)(c1ccccc1)N1C2CCC(O)(CC2)C1CN1CCOCC1 (stereo not drawn) | -4.65

From ChEMBL document CHEMBL4513216, “Probing the Open Global Health Chemical Diversity Library for Multistage-Active Starting Points for Next-Generation Antimalarials” (ACS Infect Dis, 2020)
